Activity calls are given as the source filed them. The rule behind the calls is not given here.
How the values were obtained:
[1] = system: Hepacivirus hominis; assay: Fold resistance, ratio of HCV NS5B Cdelta 21 RNA dependent RNA polymerase S282T mutant to IC50 for IC50 for HCV wild type NS5B Cdelta 21 RNA dependent RNA polymerase
[2] = biological target: RNA-directed RNA polymerase (Hepacivirus hominis, UniProt O39930, S282T); assay: Inhibition of Hepatitis C virus NS5B Cdelta 21 RNA dependent RNA polymerase S282T mutant expressed in Escherichia coli BL21(DE3)
[3] = Inhibition of Hepatitis C virus wild-type NS5B Cdelta 21 RNA dependent RNA polymerase expressed in Escherichia coli BL21(DE3); design: species or system Hepacivirus hominis
[4] = system: Human immunodeficiency virus 1; assay: Antiviral activity against HIV1 LAV1 infected in PHA-stimulated human PBMC assessed as reduction in RT activity after 6 days by micromethod-based beta scintillation counting; assay type: functional, organism-based; conditions: Human immunodeficiency virus 1, LAV1, 144 h
[5] = system: Huh-7; assay: Metabolic stability in human HuH7 cells assessed as diphosphate level at 50 uM after 4 hrs by LC-MS/MS analysis; assay type: ADME, cell-based; conditions: huh-7, 4 h
Method in brief: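 For the cellular pharmacology study, Huh-7 cells were incubated separately with the nucleoside or its phosphoramidate prodrug at 50 μM for 4 h at 37 °C, then washed with phosphate-buffered saline before analysis of intracellular metabolites.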

[6] = system: CCRF-CEM; assay: Cytotoxicity against human CEM cells after 6 days by trypan blue exclusion method; assay type: cell-based; conditions: 144 h
[7] = system: Hepatitis C virus; assay: Antiviral activity against Hepatitis C virus infected in human HuH7 cells assessed as decrease in viral RNA level after 96 hrs by RT-PCR; assay type: functional, organism-based, Hepacivirus hominis; conditions: Huh-7, 96 h
[8] = system: Huh-7; assay: Metabolic stability in human HuH7 cells assessed as 5'-monophosphate level at 50 uM after 4 hrs by LC-MS/MS analysis; assay type: ADME, cell-based; conditions: huh-7, 4 h
Method in brief: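 Huh-7 cells were exposed to the parent nucleoside or its phosphoramidate prodrug, each separately at 50 μM, at 37 °C for 4 h, then washed with phosphate-buffered saline before intracellular analysis.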

[9] = system: Huh-7; assay: (§1) Cytotoxicity against human HuH7 cells assessed as reduction of 50% rRNA level after 96 hrs; assay type: cell-based; conditions: huh-7, 96 h
Method in brief: (§2)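 Huh-7 cells carrying the HCV replicon were exposed to compound for 96 h. Toxicity was read as a fall in cellular rRNA.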

[10] = system: PBMC; assay: Cytotoxicity against human PBMC after 6 days by trypan blue exclusion method; assay type: cell-based; conditions: 144 h
[11] = system: Vero; assay: Cytotoxicity against african green monkey Vero cells after 3 days by hemocytometer analysis; assay type: cell-based; conditions: Chlorocebus sabaeus, 72 h
[12] = system: HepG2; assay: Cytotoxicity against human HepG2 cells by neutral red dye uptake assay; assay type: cell-based
[13] = system: Hepatitis B virus; assay: Antiviral activity against wild type Hepatitis B virus infected in hepatocytes; assay type: functional, organism-based; conditions: Hepatocyte
[14] = as §1; assay type: cell-based, Huh-7; conditions: HuH7 cells; method in brief: as §2

Chain of RNA-directed RNA polymerase (O39930 entry or part of it S282T): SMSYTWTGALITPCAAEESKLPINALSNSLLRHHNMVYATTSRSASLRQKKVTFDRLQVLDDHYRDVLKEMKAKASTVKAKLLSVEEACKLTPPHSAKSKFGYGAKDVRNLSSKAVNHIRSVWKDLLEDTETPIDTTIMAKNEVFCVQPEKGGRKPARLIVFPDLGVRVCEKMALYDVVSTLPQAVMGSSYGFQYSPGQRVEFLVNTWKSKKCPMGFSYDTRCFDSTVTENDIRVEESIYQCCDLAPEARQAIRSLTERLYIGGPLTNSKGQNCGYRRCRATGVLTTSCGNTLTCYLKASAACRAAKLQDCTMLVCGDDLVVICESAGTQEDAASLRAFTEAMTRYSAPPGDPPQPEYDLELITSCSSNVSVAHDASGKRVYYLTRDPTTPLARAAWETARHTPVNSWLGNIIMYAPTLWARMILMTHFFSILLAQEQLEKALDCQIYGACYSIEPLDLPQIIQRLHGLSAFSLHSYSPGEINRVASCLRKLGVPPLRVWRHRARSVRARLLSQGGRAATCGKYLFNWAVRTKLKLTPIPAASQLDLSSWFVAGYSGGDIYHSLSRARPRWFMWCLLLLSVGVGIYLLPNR

SMILES	Ratio IC50 [1]	IC50 [2] [µM]	IC50 [3] [µM]	EC50 [4] [µM]	Stability [5]	IC50 [6] [µM]	EC50 [7] [µM]	EC90 [7] [µM]	Stability [8]	CC50 [9] [µM]	IC50 [10] [µM]	IC50 [11] [µM]	EC90 [4] [µM]	Activity [12]	Activity [13]	CC50 at 96 h [14] [µM]
COP(=O)(OC)OP(=O)(OC)OP(=O)(OC)OC[C@H]1O[C@@H](n2cc(F)c3c(N)ncnc32)[C@](C)(F)[C@@H]1O (stereo partly specified)	1.5	6	4													
C[C@@]1(F)[C@H](O)[C@@H](CO)O[C@H]1n1ccc2c(N)nc(N)nc21				> 100	Stable	> 100	> 10	> 10	Stable	> 10	> 100	> 100				
C[C@@]1(F)[C@H](O)[C@@H](CO)O[C@H]1n1cc(C#Cc2ccccc2)c2c(N)ncnc21				10.7		11.6	< 10			< 10	41.1	45.7	31.1	Toxic	Active	
COC(=O)/C=C/c1cn([C@H]2O[C@H](CO)[C@@H](O)[C@@]2(C)F)c2ncnc(N)c12				0.71		> 100	> 10			> 10	> 100	> 100	9.5		inactive	
COP(=O)(OC)OP(=O)(OC)OP(=O)(OC)OC[C@H]1O[C@@H](n2ccc3c(N)ncnc32)[C@](C)(F)[C@@H]1O (stereo partly specified)	1	15														
C[C@@]1(F)[C@H](O)[C@@H](CO)O[C@H]1n1cc(I)c2c(N)ncnc21				94		24	1.1	> 33			53.2	21.4	> 100			10.4
CCOC(=O)[C@H](C)NP(=O)(OC[C@H]1O[C@@H](n2ccc3c(N)nc(N)nc32)[C@](C)(F)[C@@H]1O)Oc1ccccc1 (stereo partly specified)				88		> 100	> 10	> 10	Unstable	> 10	> 100	> 100	> 100			
C#Cc1cn([C@H]2O[C@H](CO)[C@@H](O)[C@@]2(C)F)c2nc(N)nc(N)c12				7.1		26.5	> 10	> 10		> 10	54	61.7	59.1		inactive	
C[C@@]1(F)[C@H](O)[C@@H](CO)O[C@@H]1n1cc(I)c2c(N)ncnc21				> 100		40.9	7	24.9			> 100	65.9	> 100	Toxic	Active	> 33
C[C@@]1(F)[C@H](O)[C@@H](CO)O[C@@H]1n1cc(C#Cc2ccccc2)c2c(N)ncnc21				7.7		15.7	> 10	> 10		> 10	40.8	51.3	38		inactive	
